Test results from ChEMBL document CHEMBL1629536, “Incorporation of piperazino functionality into 1,3-disubstituted urea as the tertiary pharmacophore affording potent inhibitors of soluble epoxide hydrolase with improved pharmacokinetic properties” (J Med Chem, 2010).
Values after ≈ are worked out from the molar mass of the structure shown.

Columns and labels:
[1] = molecular target: T1, Bifunctional epoxide hydrolase 2 (Homo sapiens, UniProt P34913); experiment: Inhibition of human recombinant soluble epoxide hydrolase expressed in baculovirus expression system by fluorimetric assay
T1 sequence (P34913 whole entry): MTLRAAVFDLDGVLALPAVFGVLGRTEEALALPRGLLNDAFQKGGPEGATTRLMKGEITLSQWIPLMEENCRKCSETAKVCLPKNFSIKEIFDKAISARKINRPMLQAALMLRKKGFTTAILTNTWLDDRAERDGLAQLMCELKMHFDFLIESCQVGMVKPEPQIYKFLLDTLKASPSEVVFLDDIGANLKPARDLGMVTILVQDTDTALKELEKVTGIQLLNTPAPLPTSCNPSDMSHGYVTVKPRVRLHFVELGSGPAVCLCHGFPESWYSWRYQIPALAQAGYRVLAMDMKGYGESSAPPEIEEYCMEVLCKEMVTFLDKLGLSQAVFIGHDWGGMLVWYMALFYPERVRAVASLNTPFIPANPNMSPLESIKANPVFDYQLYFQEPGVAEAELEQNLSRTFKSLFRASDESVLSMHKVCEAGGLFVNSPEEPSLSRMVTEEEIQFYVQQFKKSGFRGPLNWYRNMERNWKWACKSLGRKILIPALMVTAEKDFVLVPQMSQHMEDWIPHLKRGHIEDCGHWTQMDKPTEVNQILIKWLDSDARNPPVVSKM

[2] = Solubility in sodium phosphate buffer at 0.1 M pH 7.4 at 25 degC; format: physicochemical
[3] = (§1) Half life in mouse at 5 mg/kg, po; format: ADME, organism-based; parameters: dose 5 mg/kg, route oral; details: in vivo
In short: (§2)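 Mice dosed by oral gavage at 5 mg/kg in oleic oil triglyceride containing 3% EtOH. Tail-vein blood was sampled before dosing and at 30, 60, 90, 120, 240, 450, 600 and 1440 min, then centrifuged at 3000 rpm, 4°C, 10 min. Plasma was analysed by LC/MS/MS. AUC and t1/2 came from noncompartmental fitting of the concentration-time data.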

[4] = Tmax in mouse at 5 mg/kg, po; format: ADME, organism-based; parameters: dose 5 mg/kg, route oral; details: in vivo
[5] = Cmax in mouse at 5 mg/kg, po; format: ADME, organism-based; parameters: dose 5 mg/kg, route oral; details: in vivo
[6] = AUC in mouse at 5 mg/kg, po; format: ADME, organism-based; parameters: dose 5 mg/kg, route oral; details: plasma; in short: as §2
Mus musculus = experiment: as §1; format: ADME, organism-based; parameters: dose 5 mg/kg, route oral; details: in vivo; in short: as §2

| Structure (SMILES) | IC50 [1] [nM] | further results |
| --- | --- | --- |
| CC(=O)N1CCN(CCCCOc2ccccc2NC(=O)NC23CC4CC(CC(C4)C2)C3)CC1 | 3150 |  |
| CN1CCN(CCCOc2cccc(NC(=O)NC34CC5CC(CC(C5)C3)C4)c2)CC1 | 23.1 | solubility [2]: 2210 µg/mL (≈ 5180 µM) |
| O=C(Nc1ccccc1OCCCN1CCNCC1)NC12CC3CC(CC(C3)C1)C2 | 97500 |  |
| CN1CCN(CCCOc2ccccc2NC(=O)NC23CC4CC(CC(C4)C2)C3)CC1 | 2880 |  |
| CC(=O)N1CCN(CCCOc2ccccc2NC(=O)NC23CC4CC(CC(C4)C2)C3)CC1 | 994 | solubility [2]: 1780 µg/mL (≈ 3920 µM) |
| O=C(Nc1cccc(OCCCN2CCNCC2)c1)NC12CC3CC(CC(C3)C1)C2 | 27.2 | solubility [2]: 810 µg/mL (≈ 1960 µM) |
| O=C(Nc1ccc(OCCCN2CCNCC2)cc1)NC12CC3CC(CC(C3)C1)C2 | 156 |  |
| CN1CCN(CCCOc2ccc(NC(=O)NC34CC5CC(CC(C5)C3)C4)cc2)CC1 | 17.9 |  |
| O=C(Nc1ccccc1OCCCCN1CCNCC1)NC12CC3CC(CC(C3)C1)C2 | 72800 |  |
| CN1CCN(CCCCOc2ccccc2NC(=O)NC23CC4CC(CC(C4)C2)C3)CC1 | 5290 |  |
| O=C(Nc1cccc(OCCCCN2CCNCC2)c1)NC12CC3CC(CC(C3)C1)C2 | 14.8 |  |
| CN1CCN(CCCCOc2cccc(NC(=O)NC34CC5CC(CC(C5)C3)C4)c2)CC1 | 13.3 |  |
| O=C(Nc1ccc(OCCCCN2CCNCC2)cc1)NC12CC3CC(CC(C3)C1)C2 | 126 |  |
| CN1CCN(CCCCOc2ccc(NC(=O)NC34CC5CC(CC(C5)C3)C4)cc2)CC1 | 44.8 |  |
| O=C(Nc1cccc(OCCCC(=O)N2CCNCC2)c1)NC12CC3CC(CC(C3)C1)C2 | 91.4 |  |
| CC(C)(C)OC(=O)N1CCN(C(=O)CCCOc2cccc(NC(=O)NC34CC5CC(CC(C5)C3)C4)c2)CC1 | 21.5 |  |
| O=C(Nc1cccc(OCCN2CCNCC2)c1)NC12CC3CC(CC(C3)C1)C2 | 67.1 |  |
| O=C(Nc1cccc(OCCCCCN2CCNCC2)c1)NC12CC3CC(CC(C3)C1)C2 | 13.8 |  |
| CC(C)(C)OC(=O)N1CCN(CCCCCOc2cccc(NC(=O)NC34CC5CC(CC(C5)C3)C4)c2)CC1 | 11.7 |  |
| O=C(Nc1cccc(OCCCCN2CCN(C(=O)c3ccc(C(F)(F)F)cc3)CC2)c1)NC12CC3CC(CC(C3)C1)C2 | 13.6 |  |
| CC(C)(C)OC(=O)N1CCN(CCCOc2ccccc2NC(=O)NC23CC4CC(CC(C4)C2)C3)CC1 | 39.4 |  |
| CC(C)(C)OC(=O)N1CCN(CCCCOc2ccccc2NC(=O)NC23CC4CC(CC(C4)C2)C3)CC1 | 16.5 |  |
| CC(C)(C)OC(=O)N1CCN(CCCOc2ccc(NC(=O)NC34CC5CC(CC(C5)C3)C4)cc2)CC1 | 14.6 |  |
| CC(C)(C)OC(=O)N1CCN(CCCCOc2ccc(NC(=O)NC34CC5CC(CC(C5)C3)C4)cc2)CC1 | 20.1 |  |
| O=C(O)CCCCCCCCCCCNC(=O)NC12CC3CC(CC(C3)C1)C2 |  | t1/2 (Mus musculus): 2.1 h; AUC [6]: 0.05 µM·h; solubility [2]: < 125 µg/mL |

The next lines start with results.

| IC50 [1] [nM] | Structure (SMILES) | further results |
| --- | --- | --- |
| 3.6 | CC(=O)N1CCN(CCCOc2cccc(NC(=O)NC34CC5CC(CC(C5)C3)C4)c2)CC1 | half-life [3]: 8 h; Tmax [4]: 0.5 h; Cmax [5]: 32 nM; AUC [6]: 0.185 µM·h; solubility [2]: 340 µg/mL (≈ 748 µM) |
| 3.3 | CC(=O)N1CCN(CCCOc2ccc(NC(=O)NC34CC5CC(CC(C5)C3)C4)cc2)CC1 | half-life [3]: 6 h; Tmax [4]: 0.5 h; Cmax [5]: 112 nM; AUC [6]: 0.58 µM·h; solubility [2]: 320 µg/mL (≈ 704 µM) |
| 2.7 | CC(=O)N1CCN(CCCCOc2cccc(NC(=O)NC34CC5CC(CC(C5)C3)C4)c2)CC1 | solubility [2]: 1820 µg/mL (≈ 3880 µM) |
| 7 | CC(=O)N1CCN(CCCCOc2ccc(NC(=O)NC34CC5CC(CC(C5)C3)C4)cc2)CC1 | half-life [3]: 14 h; Tmax [4]: 0.5 h; Cmax [5]: 84 nM; AUC [6]: 0.67 µM·h; solubility [2]: 700 µg/mL (≈ 1490 µM) |
| 7.1 | CC(C)(C)OC(=O)N1CCN(CCCCOc2cccc(NC(=O)NC34CC5CC(CC(C5)C3)C4)c2)CC1 | half-life [3]: 59 h; Tmax [4]: 9 h; Cmax [5]: 6 nM; AUC [6]: 0.085 µM·h; solubility [2]: 2780 µg/mL (≈ 5280 µM) |
| 5.4 | CC(=O)N1CCN(C(=O)CCCOc2cccc(NC(=O)NC34CC5CC(CC(C5)C3)C4)c2)CC1 |  |
| 7.8 | CN1CCN(CCOc2cccc(NC(=O)NC34CC5CC(CC(C5)C3)C4)c2)CC1 |  |
| 11.5 | CN1CCN(CCCCCOc2cccc(NC(=O)NC34CC5CC(CC(C5)C3)C4)c2)CC1 |  |
| 2.8 | CC(=O)N1CCN(CCCCCOc2cccc(NC(=O)NC34CC5CC(CC(C5)C3)C4)c2)CC1 |  |
| 6 | CC(=O)N1CCN(CCOc2cccc(NC(=O)NC34CC5CC(CC(C5)C3)C4)c2)CC1 | solubility [2]: 520 µg/mL (≈ 1180 µM) |
| 2.8 | CC(C)(C)OC(=O)N1CCN(CCOc2cccc(NC(=O)NC34CC5CC(CC(C5)C3)C4)c2)CC1 |  |
| 2.9 | CC(C)(C)OC(=O)N1CCN(CCCOc2cccc(NC(=O)NC34CC5CC(CC(C5)C3)C4)c2)CC1 | half-life [3]: 23 h; Tmax [4]: 0.5 h; Cmax [5]: 6 nM; AUC [6]: 0.1 µM·h; solubility [2]: 540 µg/mL (≈ 1050 µM) |
| 1.8 | O=C(Nc1cccc(OCCCCN2CCN(C(=O)C(F)(F)F)CC2)c1)NC12CC3CC(CC(C3)C1)C2 |  |
| 1.4 | O=C(Nc1cccc(OCCCCN2CCN(C(=O)CCl)CC2)c1)NC12CC3CC(CC(C3)C1)C2 |  |
| 1 | CS(=O)(=O)N1CCN(CCCCOc2cccc(NC(=O)NC34CC5CC(CC(C5)C3)C4)c2)CC1 | half-life [3]: 3.5 h; Tmax [4]: 0.5 h; Cmax [5]: 160 nM; AUC [6]: 0.333 µM·h; solubility [2]: 2970 µg/mL (≈ 5880 µM) |
| 9.6 | COc1cc(C(=O)N2CCN(CCCCOc3cccc(NC(=O)NC45CC6CC(CC(C6)C4)C5)c3)CC2)cc(OC)c1OC |  |
| 3.3 | Cc1ccc(S(=O)(=O)N2CCN(CCCCOc3cccc(NC(=O)NC45CC6CC(CC(C6)C4)C5)c3)CC2)cc1 |  |
